Screening results deposited in PubChem by The Scripps Research Institute Molecular Screening Center.
Rows were chosen to be rich in hits. Some 2.9% of all compounds tested hit in one or more screens of this group.
S1P1 ag pot = S1P1 (human) agonism or agonism potentiation; P21453; S1P1 CRE-bla cells, forskolin, beta-lactamase FRET, potentiator mode; S1P1 agonist co-added at EC20, 2 nM; 100% = saturating reference agonist, 0% = basal; activation, % at 9.5 µM; 56,000 tested, 0.57% active;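 active means activation above a cutoff set at the mean activation of all tested compounds plus 3 SD, cut at about 54% in these data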;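 further: forskolin at 4 µM as EC80 and the EC20 agonist is SEW2871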
HTR1E antagonist = 5-HT1E (human) receptor antagonism; P28566; CHO 5-HT1E Ga15 NFAT-bla reporter, FRET, antagonist; inhibition, % at 6 µM; 65,000 tested, 0.99% active; AID 571;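 active means inhibition above a set limit, the mean inhibition across every tested compound plus 3 SD, cut at about 29% in these data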;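 further: signal is the 460 over 535 nm emission ratio of beta-lactamase substrate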
S1P3 ag = agonists of human S1P3 receptor | activation, % at 4.5 µM | Q99500 | S1P3 NFAT-BLA reporter cells, agonism, FRET ratio; relative to 1 µM S1P, basal subtracted | 60,000 tested, 0.1% active;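 active means activation above the screen-wide mean plus 3 SD, cut at about 4.5% in these data, passing the limit was not always enough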
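Assay system: stable CHO line with human S1P3, Gα16, NFAT-BLA reporter; Detection: FRET β-lactamase substrate fluorescence, excitation 405 nm, 460/535 nm emission ratio, background-subtracted; Read-out: percent activation versus median 1 µM S1P response, basal-subtracted, per plate; Incubation: cells plated overnight, compound 4 h 37 °C, substrate 2 h RT.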
5HT1a antag = 5-HT1a (human) receptor antagonism. CHO 5-HT1a Ga15 NFAT-bla reporter, antagonist mode. inhibition, % at 10 µM. 62,000 tested, 0.68% active. AID 612;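 active means inhibition above the mean of all tested compounds plus 3 SD, cut at about 43% in these data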;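 further: receptor stimulated by 5-CT agonist at 100 nM near EC80; beta-lactamase reporter measured by ratiometric fluorescence of a cleavable substrate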
Target sequence (P08908 whole entry, looked up): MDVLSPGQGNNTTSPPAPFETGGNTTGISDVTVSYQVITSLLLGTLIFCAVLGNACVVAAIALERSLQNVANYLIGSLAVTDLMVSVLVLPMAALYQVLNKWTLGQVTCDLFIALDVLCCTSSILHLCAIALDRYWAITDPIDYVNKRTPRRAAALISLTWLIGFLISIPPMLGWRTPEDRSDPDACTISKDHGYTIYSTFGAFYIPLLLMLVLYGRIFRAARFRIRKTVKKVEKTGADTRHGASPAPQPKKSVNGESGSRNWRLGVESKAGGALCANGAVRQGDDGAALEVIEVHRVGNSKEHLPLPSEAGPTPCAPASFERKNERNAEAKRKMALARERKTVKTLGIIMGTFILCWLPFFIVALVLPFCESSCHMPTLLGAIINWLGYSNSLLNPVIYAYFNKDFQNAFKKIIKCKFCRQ
HTR1E agonist = 5-HT1E (human) receptor agonism | CHO 5-HT1E Ga15 NFAT-bla reporter, FRET; 0% DMSO wells, 100% control agonist wells | 65,000 tested, 0.69% active | AID 574 | activation, % at 6 µM;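 active means activation above a set limit, the screen-wide mean activation plus 3 SD, cut at about 8.5% in these data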
HTR1A agonist = activates the human 5-HT1a serotonin receptor | P08908 | CHO 5-HT1a Ga15 NFAT-bla reporter, FRET ratio; 0% basal, 100% maximal reference agonist | activation, % at 10 µM | 65,000 tested, 0.56% active | AID 567;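 active means activation above the screen-wide mean activation plus 3 SD, cut at about 19% in these data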
Numbers stand for hits.

Cn1c(=O)cc(SCC(=O)NCCCN2CCN(c3ccccc3F)CC2)c2ccccc21 was read as S1P1 ag pot inactive, HTR1E antagonist inactive, S1P3 ag inactive, 5HT1a antag 60.3, HTR1E agonist inactive and HTR1A agonist inactive.
`C=CCOC(=O)C1CC=CCC1C(=O)Oc1ccc(F)cc1F` (stereo unspecified) gave S1P1 ag pot inactive, HTR1E antagonist inactive, S1P3 ag inactive, 5HT1a antag inactive, HTR1E agonist inactive and HTR1A agonist inactive.
`Cc1cc(=O)oc(C)c1C(=O)NCCCN1CCN(c2ccccc2F)CC1` gave HTR1E antagonist inactive, 5HT1a antag 77.3, HTR1E agonist 27.9 and HTR1A agonist inactive.
Screening CCOC(=O)N1CCC(Nc2c(N3CCN(c4cccc(C(F)(F)F)c4)CC3)c(=O)c2=O)CC1 returned S1P1 ag pot inactive, HTR1E antagonist inactive, S1P3 ag inactive, 5HT1a antag inactive, HTR1E agonist inactive and HTR1A agonist inactive.
Screening COc1ccccc1CNC(=O)N[C@@H](Cc1ccccc1)C(=O)O returned S1P1 ag pot inactive, HTR1E antagonist inactive, S1P3 ag inactive, 5HT1a antag inactive, HTR1E agonist inactive and HTR1A agonist inactive.
Screening O=C(CCn1nnc2ccccc21)Nc1nnc(COc2ccc(F)cc2)s1 returned S1P1 ag pot inactive, HTR1E antagonist inactive, S1P3 ag inactive, 5HT1a antag inactive, HTR1E agonist inactive and HTR1A agonist inactive.
`O=C(c1ccc(F)cc1)C(CN1CCOCC1)c1ccccc1` (stereo unspecified) gave S1P1 ag pot inactive, HTR1E antagonist 51, S1P3 ag inactive, 5HT1a antag 69, HTR1E agonist inactive and HTR1A agonist inactive.
`Cc1cc(C(=O)CSc2nnc(-c3ccco3)o2)c(C)n1Cc1ccco1` gave S1P1 ag pot inactive, HTR1E antagonist inactive, S1P3 ag inactive, 5HT1a antag inactive, HTR1E agonist inactive and HTR1A agonist inactive.
For Cc1cccc(N2CCN(C(=O)COc3cc(=O)n(C)c4ccccc34)CC2)c1C the results were S1P1 ag pot inactive, HTR1E antagonist inactive, S1P3 ag inactive, 5HT1a antag inactive, HTR1E agonist 13 and HTR1A agonist inactive.
For COc1ccc(NC(=O)C2CCCN(S(=O)(=O)c3cccnc3)C2)c(OC)c1 (stereo unspecified) the results were S1P1 ag pot inactive, HTR1E antagonist inactive, S1P3 ag inactive, 5HT1a antag inactive, HTR1E agonist inactive and HTR1A agonist inactive.
Screening CCc1nnc(NC(=O)CSc2nnc(COc3ccccc3C)o2)s1 returned S1P1 ag pot inactive, HTR1E antagonist inactive, S1P3 ag inactive, 5HT1a antag inactive, HTR1E agonist 8.9 and HTR1A agonist inactive.
O=C(Nc1ccc(N2CCN(C(=O)c3ccco3)CC2)c(Cl)c1)c1cc2ccccc2o1 was read as HTR1E antagonist 38, S1P3 ag inactive, 5HT1a antag inactive, HTR1E agonist inactive and HTR1A agonist inactive.
For CCCc1cc(C(N)=O)c(NC(C)=O)s1 the results were S1P1 ag pot inactive, HTR1E antagonist inactive, S1P3 ag inactive, 5HT1a antag inactive, HTR1E agonist inactive and HTR1A agonist inactive.
CCCOc1ccc(/C(O)=C2/C(=O)C(=O)N(CCN(C)C)C2c2ccncc2)cc1 (stereo unspecified) was read as S1P1 ag pot inactive, HTR1E antagonist inactive, S1P3 ag inactive, HTR1E agonist inactive and HTR1A agonist inactive.
Screening COc1cc2c(cc1OC)-c1cc(Nc3ccc4c(c3)OCCO4)nc(=O)n1CC2 returned S1P1 ag pot inactive, HTR1E antagonist 40, S1P3 ag inactive, 5HT1a antag inactive, HTR1E agonist inactive and HTR1A agonist inactive.
CC(=O)c1sc(NC(=O)C=C(C)C)nc1C was read as HTR1E antagonist inactive, S1P3 ag inactive, 5HT1a antag inactive, HTR1E agonist inactive and HTR1A agonist inactive.
Cc1cc(C(=O)CSc2nnc(-c3ccncc3)n2-c2ccccc2)c(C)n1C was read as S1P1 ag pot 97, HTR1E antagonist inactive, S1P3 ag inactive, 5HT1a antag inactive, HTR1E agonist inactive and HTR1A agonist inactive.
Cc1noc(C)c1C(=O)OC(C(=O)NC1CCCC1)c1ccc(F)cc1 (stereo unspecified) was read as S1P1 ag pot inactive, HTR1E antagonist inactive, S1P3 ag inactive, 5HT1a antag inactive, HTR1E agonist inactive and HTR1A agonist inactive.
For Cc1cc(C(=O)CSc2nnc(-c3cccs3)o2)c(C)n1-c1ccccc1 the results were S1P1 ag pot 101, HTR1E antagonist inactive, S1P3 ag inactive, 5HT1a antag inactive, HTR1E agonist inactive and HTR1A agonist inactive.
Screening Cc1ccc(-c2nnc(N3CCCCC3)c3ccccc23)cc1S(=O)(=O)N1CCN(C)CC1 returned S1P1 ag pot inactive, HTR1E antagonist 30.6, S1P3 ag inactive, 5HT1a antag inactive, HTR1E agonist inactive and HTR1A agonist inactive.
For N#Cc1c(NC(=O)CSC2=NCCS2)sc2c1CCCC2 the results were S1P1 ag pot inactive, HTR1E antagonist inactive, S1P3 ag inactive, 5HT1a antag inactive, HTR1E agonist inactive and HTR1A agonist inactive.
For Cc1cc(C)n(-c2nc(NCC3CCCO3)c3c4c(sc3n2)COC(C)(C)C4)n1 (stereo unspecified) the results were S1P1 ag pot inactive, HTR1E antagonist inactive, S1P3 ag inactive, 5HT1a antag inactive, HTR1E agonist inactive and HTR1A agonist inactive.
For Clc1ccc(C2CC(c3cccs3)n3ncnc3N2)c(Cl)c1 (stereo unspecified) the results were S1P1 ag pot inactive, HTR1E antagonist inactive, S1P3 ag inactive, 5HT1a antag inactive, HTR1E agonist inactive and HTR1A agonist inactive.
`CCOC(=O)C(C)(C)C(=O)C(C)(C)C(O)c1ccccn1` (stereo unspecified) gave S1P1 ag pot inactive, HTR1E antagonist inactive, S1P3 ag inactive, 5HT1a antag inactive, HTR1E agonist inactive and HTR1A agonist inactive.
Screening Cc1c(Cc2ccccc2)c(=O)oc2c(CN(C)C)c(O)c(Cl)cc12 returned S1P1 ag pot inactive, HTR1E antagonist inactive, S1P3 ag inactive, 5HT1a antag inactive, HTR1E agonist inactive and HTR1A agonist 20.
CCCNC(=O)CCC(=O)Nc1ncc(-c2ccc(C)cc2)n1C was read as S1P1 ag pot inactive, HTR1E antagonist inactive, S1P3 ag inactive, 5HT1a antag inactive, HTR1E agonist inactive and HTR1A agonist inactive.
O=c1c2nnn(Cc3ccccc3)c2ncn1C/C=C/c1ccccc1 was read as S1P1 ag pot inactive, HTR1E antagonist inactive, S1P3 ag inactive, 5HT1a antag inactive, HTR1E agonist inactive and HTR1A agonist inactive.
Screening Cc1ccnc(SCC(=O)Nc2sc3c(c2C#N)CCCC3)n1 returned S1P1 ag pot 100, HTR1E antagonist inactive, S1P3 ag inactive, 5HT1a antag inactive, HTR1E agonist inactive and HTR1A agonist inactive.
Screening O=C(CCCSc1nc2sc3c(c2c(=O)[nH]1)CCC3)NCCO returned S1P1 ag pot inactive, HTR1E antagonist inactive, S1P3 ag inactive, 5HT1a antag inactive, HTR1E agonist inactive and HTR1A agonist inactive.
